A selection: hits, their analogues and other compounds. The true share with any hit is near 4.6%.
OX1R antag-1: human HCRTR1 antagonism; 330,000 tested, 0.43% active; CHO/OX1R cells, Fluo-8 calcium fluorescence, orexin A; inhibition, % at 5 µM; AID 434989; O43613;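 active means inhibition above its plate's threshold, mean inhibition of all tested compounds on the plate plus 3 SD, cut at about 37% in these data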
Target sequence (O43613 whole entry, looked up): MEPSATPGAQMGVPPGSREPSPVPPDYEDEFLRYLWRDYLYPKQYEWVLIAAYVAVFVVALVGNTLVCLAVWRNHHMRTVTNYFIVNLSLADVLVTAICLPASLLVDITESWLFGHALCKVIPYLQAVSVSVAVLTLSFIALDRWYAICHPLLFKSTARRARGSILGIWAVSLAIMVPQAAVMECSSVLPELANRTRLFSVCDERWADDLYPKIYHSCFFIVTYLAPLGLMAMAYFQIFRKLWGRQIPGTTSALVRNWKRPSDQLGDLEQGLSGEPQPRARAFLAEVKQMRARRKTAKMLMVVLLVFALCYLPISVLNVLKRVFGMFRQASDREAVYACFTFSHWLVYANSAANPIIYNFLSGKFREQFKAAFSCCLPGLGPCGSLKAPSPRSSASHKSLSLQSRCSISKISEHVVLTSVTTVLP
GPR7 antagonist: blocks human GPR7 receptor signaling; P48145; GPR7-expressing cells, fluorescence antagonist assay; inhibition, % at 4.4 µM; 290,000 tested, 1.1% active; in the data active means inhibition above about 16%, passing the limit was not always enough;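 further: cells stimulated with the agonist NPW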
OX1R antag-2: blocks the human orexin 1 receptor; O43613; OX1R-expressing cells, FRET antagonist read-out; inhibition, % at 6.6 µM; 330,000 tested, 1.8% active; in the data active means inhibition mostly above about 38%, no sharp cut-off; inactive means mostly below about 40%
TAAR1 agonist: agonists of human TAAR1; Q96RJ0; CHO RD-HGA16 TAAR1, Fluo-8 calcium fluorescence; vehicle wells 0%, saturating PEA agonist 100%; activation, % at 3 µM; 360,000 tested, 0.99% active;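 active means activation above the mean activation of all test compounds in the run plus 3 SD, cut at about 38% in these data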
Target sequence (Q96RJ0 whole entry, looked up): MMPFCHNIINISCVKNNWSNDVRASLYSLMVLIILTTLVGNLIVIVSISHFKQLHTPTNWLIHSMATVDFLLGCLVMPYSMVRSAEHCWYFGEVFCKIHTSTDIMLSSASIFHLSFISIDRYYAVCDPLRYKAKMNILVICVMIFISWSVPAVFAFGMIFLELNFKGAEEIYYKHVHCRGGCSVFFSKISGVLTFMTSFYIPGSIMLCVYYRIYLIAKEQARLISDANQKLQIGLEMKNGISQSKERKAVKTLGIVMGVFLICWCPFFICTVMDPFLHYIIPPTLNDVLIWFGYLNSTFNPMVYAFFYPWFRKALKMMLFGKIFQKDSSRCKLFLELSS
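Test system: RD-HGA16 (CHO) cells co-expressing Gα16 and hTAAR1 | Doses: Single dose, 3 µM | Schedule: 17-24 h seeding, 75 min 37 °C dye, 30 min RT | Evaluation: % activation from peak over basal fluorescence ratio, DMSO-to-PEA scaled | Technique: Kinetic Fluo-8 calcium fluorescence | Benchmarks: Low control DMSO, high control PEA (EC100)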
TAAR1 antag: human TAAR1 antagonism | CHO RD-HGA16 TAAR1, Fluo-8 calcium fluorescence, antagonist | 360,000 tested, 1.5% active | inhibition, % at 3 µM | Q96RJ0 | AID 624466;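 active means inhibition above a per-plate cutoff, the mean inhibition of test compounds on that plate plus 3 SD, cut at about 49% in these data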
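Test system: hTAAR1-expressing CHO RD-HGA16 cells, Gα16-coupled; Probe or stimulus: EC80 β-phenethylamine stimulus; Compound dosing: single nominal final test compound concentration of 3 µM; Timing: 140 s kinetic read after compound, 140 s after agonist; Signal: Fluo-8 calcium-sensitive fluorescence; Measure: % inhibition of agonist calcium response; Controls: DMSO and EC80 PEA controls.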
CHO parental Ca: counter-screen: ATP calcium response change in parental CHO cells. parental CHO-K1, ATP-induced calcium, Fluo-8 fluorescence. inhibition, % at 5.6 µM. 330,000 tested, 0.63% active. AID 463079;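 active means inhibition above that plate's mean sample inhibition plus 3 SD, cut at about 26% in these data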
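material = parental CHO cells | also added = ATP as calcium-mobilizing challenge | dosing = single point at 5.6 µM | detection = intracellular calcium via Fluo-8 no-wash fluorescent dye | read-out = % inhibition | benchmarks = low control ATP plus DMSO, high control DMSO only | repeats = one well per compound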
Of the large screens only hits and unclear results are named; the others gave an inactive call.

CC1(C)Cc2cccc(OCC(=O)Nc3cccnc3Cl)c2O1	none
Cc1ccc(OCCNC(=O)c2cc(C(=O)NCCOc3ccc(C)cc3)cc([N+](=O)[O-])c2)cc1	none
N#Cc1c(-c2ccc(Cl)cc2)ccn2nc(CCC(=O)O)nc12	OX1R antag-2 56.1
Cc1ccc(S(=O)(=O)NCCC(=O)OCC(=O)N2CCCC2=O)cc1C	none (no result: GPR7 antagonist)
O=C1c2ccccc2S(=O)(=O)c2cc(C(=O)N3CCN(c4c(Cl)cncc4Cl)CC3)ccc21	none (no result: GPR7 antagonist)
O=C(C1CCCCC1)N1CCc2[nH]c3ccc(F)cc3c2C1	none
O=S(=O)(c1ccc(F)cc1)N1CCN(c2nc(-c3cccnc3)nc3ccccc23)CC1	none (no result: GPR7 antagonist)
Cc1ccc(S(=O)(=O)/N=C2/NC(=O)/C(=C/c3cc([N+](=O)[O-])ccc3O)S2)cc1	OX1R antag-1 42.8, CHO parental Ca 47.9
COc1cccc(OC)c1OCCCOc1ccc([N+](=O)[O-])cc1Cl	GPR7 antagonist 17
COCCn1c(C)cc(C(=O)CSc2nnc3scc(-c4ccc(Cl)cc4)n23)c1C	none (no result: OX1R antag-1, OX1R antag-2, TAAR1 agonist, TAAR1 antag, CHO parental Ca)
CCn1c2ccccc2c2cc(CNCc3ccc(OC)cc3OC)ccc21	GPR7 antagonist 28.9, TAAR1 agonist 46.1
CCOC(=O)c1c(C)[nH]c(C(=O)C(C)OC(=O)c2cccc(OCc3c(C)noc3C)c2)c1C (stereo unspecified)	CHO parental Ca 49.2
O=C(NCCc1ccccc1)c1ccccc1NC(=O)C1CCCO1 (stereo unspecified)	GPR7 antagonist 20
O=C1NC(Cc2ccccc2)c2nc3ccc(F)cc3c(=O)n2-c2cc3ccccc3cc21 (stereo unspecified)	TAAR1 antag 49 (no result: OX1R antag-1, GPR7 antagonist, OX1R antag-2, CHO parental Ca)
O=c1c2ccccc2ncn1CCOCCOc1ccc([N+](=O)[O-])cc1	none
CCOC(=O)c1cccc(NC(=O)COc2nsnc2N2CCOCC2)c1	TAAR1 antag 49.6
COc1ccc(C(=O)/C=C/C(=O)N(CC(=O)NC2CCCCC2)Cc2ccccc2)c(O)c1	TAAR1 agonist 41, TAAR1 antag 66 (no result: OX1R antag-1, OX1R antag-2, CHO parental Ca)
CN(Cc1nc2ccccc2c(=O)[nH]1)C(=O)c1cc(-c2ccc(Br)cc2)nc2ccccc12	TAAR1 antag 50 (no result: OX1R antag-1, GPR7 antagonist, OX1R antag-2, CHO parental Ca)
CC(NS(C)(=O)=O)C(c1cccs1)N1CCN(Cc2ccccc2)CC1 (stereo unspecified)	none
O=C(Nc1cc(S(=O)(=O)Nc2ccccc2Cl)ccc1O)c1cc2c(s1)CCCC2	none
COc1ccc(CCNC(=S)c2ccccc2)cc1OC	none
O=C(Nc1ccccc1N1CCN(C(=O)c2ccc(Cl)cc2)CC1)c1cccc([N+](=O)[O-])c1	TAAR1 antag 51
O=C(Cc1c(F)cccc1Cl)Nc1cc(S(=O)(=O)N2CCOCC2)ccc1N1CCOCC1	none (no result: OX1R antag-1, GPR7 antagonist, OX1R antag-2, CHO parental Ca)
CN(Cc1ccccc1)C(=O)COC(=O)c1c[nH]c2ccccc12	none (no result: OX1R antag-1, GPR7 antagonist, OX1R antag-2, CHO parental Ca)
COc1ccc(CCNC(=O)c2ccc(CNS(=O)(=O)c3ccc(C(C)(C)C)cc3)cc2)cc1OC	TAAR1 antag 56
CCC(CO)Oc1cc(NCc2ccc(O)cc2)c2ncn(C(C)C)c2c1 (stereo unspecified)	none (no result: GPR7 antagonist)
O=C(Nc1oc2ccccc2c(=O)c1-c1ccc(Br)cc1)c1ccco1	none
CC(=O)c1cccc(NC(=O)Nc2ccccc2)c1	none
COc1ccc(/C=C/C(=O)Nc2ccc3c(c2)CCC3)cc1OC	OX1R antag-2 73
O=C(Nc1ncc(Cc2ccc(SC(F)F)cc2)s1)c1ccccc1	TAAR1 agonist 44
O=C(c1ccco1)N1CCN(C(=O)N2CCCCC2)CC1	none
COc1ccc(OC)c(NC(=O)COC(=O)c2c3c(nc4ccccc24)CCCC3)c1	OX1R antag-2 57
CC(C)(C)c1ccc(OCCC(=O)NCCc2ccc(S(N)(=O)=O)cc2)cc1	none (no result: OX1R antag-1, OX1R antag-2, CHO parental Ca)
N#Cc1ccc(S(=O)(=O)N2CCCCC2c2cc(C(=O)NCc3cccnc3)no2)cc1 (stereo unspecified)	none (no result: OX1R antag-1, GPR7 antagonist, OX1R antag-2, CHO parental Ca)
Cc1ccc(F)cc1CNC(=O)c1cc(COc2ccc3ncccc3c2)on1	CHO parental Ca 32
CC(C)(C)c1ccc(-n2ncc3c2CCCC3NC(=O)C2(C(N)=O)CC2)cc1 (stereo unspecified)	CHO parental Ca 42.9
O=C(c1ccc(-c2ccc(Cl)cc2)o1)N1CCN(c2ccc([N+](=O)[O-])cc2Cl)CC1	CHO parental Ca 37
Cc1ccc(-c2cc(C(=O)N3CCN(c4ncccn4)CC3)c3ccccc3n2)cc1	TAAR1 antag 50.5
CCN1CCN(C(C(=O)NC2CCCCC2)c2cc3ccccc3o2)CC1 (stereo unspecified)	none (no result: OX1R antag-1, GPR7 antagonist, OX1R antag-2, CHO parental Ca)
O=C(c1ccc(F)cc1)N1CCCC(c2ccccc2)C1 (stereo unspecified)	none
Cc1c(NC(=O)C(C)Sc2nc(N)cc(=O)[nH]2)c(=O)n(-c2ccccc2)n1C (stereo unspecified)	none (no result: GPR7 antagonist)
Cn1nc(CC(=O)Nc2ccc3c(c2)OCCO3)c2ccccc2c1=O	OX1R antag-1 47.0, CHO parental Ca 48.5
COc1ccccc1CCNC(=O)c1ccoc1C	TAAR1 agonist 40
O=C(O)c1ccc(Sc2nnc3ccccn23)c([N+](=O)[O-])c1	OX1R antag-2 71.9
COc1cc(C(=O)NC(=S)N(CCc2ccccc2)CCc2ccccc2)cc(OC)c1OC	TAAR1 antag 53
O=C(C[C@H]1C[C@@H]2c3cc(NS(=O)(=O)c4ccccc4)ccc3O[C@@H]2[C@H](CO)O1)NC1CCCC1	none (no result: OX1R antag-1, GPR7 antagonist, OX1R antag-2, CHO parental Ca)
CN(Cc1ccccc1)C(=O)c1cccnc1	none
CCc1cccc(C)c1N=Cc1c(O)c2ccccc2oc1=O	OX1R antag-2 54
Cc1cc(C)cc(OCC(=O)N2N=C(C(F)(F)F)CC2(O)C(C)(C)C)c1 (stereo unspecified)	CHO parental Ca 39.7
COc1cc(OC)cc(-c2c(-c3cccs3)c3cc(-c4cnc(N)nc4)ccc3n2C)c1	none (no result: GPR7 antagonist)
C=CC[C@H](CC(=O)N(CCO)Cc1ccccc1)C(=O)N[C@H](COC(=O)[C@@H](CC=C)Cc1ccc(F)cc1)Cc1c[nH]c2ccccc12	TAAR1 antag 58.6 (no result: GPR7 antagonist)
O=C(CCc1ccccc1)Nc1cc(S(=O)(=O)N2CCOCC2)ccc1N1CCCC1	none (no result: OX1R antag-1, GPR7 antagonist, OX1R antag-2, CHO parental Ca)
COc1ccc(-c2cc(NC=O)c3ncc(-c4ccc(C(C)=O)cc4)n3c2)cc1OC	none (no result: OX1R antag-1, GPR7 antagonist, OX1R antag-2, CHO parental Ca)
CCN(CCNC(=O)C1CCN(Cc2nc(-c3cccc(Cl)c3)oc2C)CC1)c1ccccc1	TAAR1 agonist 38.6
CC(=O)NC(CC(=O)c1ccc([N+](=O)[O-])cc1)C(Cl)(Cl)Cl (stereo unspecified)	OX1R antag-2 75.5
COC(=O)C1CCN(C(=O)COC(=O)CNS(=O)(=O)c2ccc(SC)c([N+](=O)[O-])c2)CC1	none (no result: GPR7 antagonist)
CN(C1=NS(=O)(=O)N=C(N(C)c2ccccc2)O1)c1ccccc1	none (no result: OX1R antag-1, GPR7 antagonist, OX1R antag-2, CHO parental Ca)
COCCNC(=O)c1cc(-c2ccccc2)n(CC2CC(c3ccc(OC)cc3)=NO2)n1 (stereo unspecified)	TAAR1 antag 53 (no result: GPR7 antagonist)
NC(Cc1cnc[nH]1)c1csc(Nc2ccc(C(F)(F)F)cn2)n1 (stereo unspecified)	none (no result: OX1R antag-1, GPR7 antagonist, OX1R antag-2, CHO parental Ca)
COc1ccc(-c2noc(CSc3nnc(Cc4ccccc4)n3-c3cccc(C)c3)n2)cc1OC	OX1R antag-2 39

Source: PubChem
